From ChEMBL document CHEMBL3621120, “Discovery of ((4-(5-(Cyclopropylcarbamoyl)-2-methylphenylamino)-5-methylpyrrolo[1,2-f][1,2,4]triazine-6-carbonyl)(propyl)carbamoyloxy)methyl-2-(4-(phosphonooxy)phenyl)acetate (BMS-751324), a Clinical Prodrug of p38α MAP Kinase Inhibitor” (J Med Chem, 2015)
In brackets after ≈: the same amount, converted by molar mass.

Assays:
[1] = biological target: T1, Alkaline phosphatase, placental type (Homo sapiens, UniProt P05187); assay: Stability assessed as human placental ALP-mediated drug degradation by measuring compound remaining level in pH 7.5 tris buffer at 10 uM incubated for 0.25 hrs by LC/MS/MS method; format: ADME; details: read-out: Stability
Summary of the method: (§1)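 Human placental alkaline phosphatase (1 unit/mL) incubated with compound at 10 µM in 89 mM tris buffer, pH 7.5, 37 °C; reactions in triplicate started by compound addition, sampled at 0, 15, 30, 60 min. For inhibition, HALT phosphatase inhibitor cocktail (100x dilution) added before compound. Samples quenched into EDTA, acetonitrile added, centrifuged, remaining compound measured by LC/MS/MS.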

[2] = test system: Cynomolgus monkey; assay: Cmax in cynomolgus monkey assessed as plasma BMS-582949 level at 10 mg/kg, po dose equivalent to BMS-582949 after 24 hrs by LC/MS/MS method; format: ADME, organism-based, Macaca fascicularis; design: dose 10 mg/kg, route oral; details: in vivo
Summary of the method: (§2)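 Three overnight-fasted male cynomolgus monkeys (4.2-5.2 kg) given prodrug by oral gavage at 10 or 30 mg/kg, 5 mL/kg methocel suspension, one-week washout between doses. Femoral artery blood pre-dose and 0.25-24 h post-dose; plasma (centrifuged 4 °C) stored -20 °C and analysed by LC/MS/MS for parent.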

[3] = biological target: T2, Liver carboxylesterase (Sus scrofa, UniProt Q29550); assay: Stability assessed as porcine liver esterase-mediated drug degradation by measuring compound remaining level in pH 7.4 potassium phosphate buffer at 10 uM incubated for 0.5 hrs by LC/MS/MS; format: ADME, tissue-based; details: pig, read-out: Stability
T2 sequence (Q29550 whole entry): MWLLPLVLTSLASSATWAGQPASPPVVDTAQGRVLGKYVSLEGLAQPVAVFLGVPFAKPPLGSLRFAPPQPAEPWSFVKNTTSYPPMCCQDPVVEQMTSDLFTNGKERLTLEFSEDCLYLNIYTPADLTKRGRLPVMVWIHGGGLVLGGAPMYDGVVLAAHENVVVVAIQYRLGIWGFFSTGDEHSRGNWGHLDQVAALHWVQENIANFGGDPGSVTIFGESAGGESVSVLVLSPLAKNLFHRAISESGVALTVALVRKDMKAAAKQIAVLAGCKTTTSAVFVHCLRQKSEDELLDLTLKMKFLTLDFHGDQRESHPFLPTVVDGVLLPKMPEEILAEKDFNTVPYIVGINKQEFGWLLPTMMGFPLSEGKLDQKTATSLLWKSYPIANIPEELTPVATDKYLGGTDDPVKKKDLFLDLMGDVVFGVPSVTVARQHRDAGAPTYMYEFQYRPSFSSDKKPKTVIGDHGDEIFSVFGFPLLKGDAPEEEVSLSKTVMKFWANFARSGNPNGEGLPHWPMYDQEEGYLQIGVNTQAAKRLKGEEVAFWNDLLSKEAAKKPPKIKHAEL
Summary of the method: (§3)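 Porcine liver esterase with substrate at 10 µM in 89 mM potassium phosphate pH 7.4, 37 °C. Reaction started by adding compound. Aliquots taken at 0, 15, 30 and 60 min and quenched with acetonitrile. After centrifugation at 4 °C, percent remaining quantified by LC/MS/MS.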

[4] = Solubility of the compound in pH 1.2 solution at room temperature; format: physicochemical
[5] = biological target: T1, Alkaline phosphatase, placental type; assay: Stability assessed as human placental ALP-mediated drug degradation by measuring compound remaining level in pH 7.5 tris buffer at 10 uM incubated for 0.25 hrs in presence of HALT phosphatase inhibitor cocktail by LC/MS/MS method; format: ADME; details: pH 7.5, with HALT phosphatase inhibitor cocktail, read-out: Stability; summary of the method: as §1
[6] = Stability in pH 7.4 solution assessed as half-life at 37 degC; format: physicochemical
[7] = test system: Rattus norvegicus; assay: Bioavailability in Sprague-Dawley rat assessed as plasma BMS-582949 level at 1 mg/kg, po dose equivalent to BMS-582949 after 24 hrs by LC/MS/MS method; format: ADME, organism-based; details: in vivo
[8] = test system: Rattus norvegicus; assay: Inhibition of paw swelling in Lewis rat adjuvant arthritis model assessed as reduction in hind paw volume at 1 mg/kg, po bid dose equivalent to BMS-582949 beginning on day 11 post adjuvant challenge by volume displacement plethysmometry method relative to control; format: functional; details: 264 h
Summary of the method: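 Male Lewis rats given complete Freund's adjuvant on day 1; from day 11 compounds dosed orally BID in 0.5 mL vehicle (prodrug as aqueous suspension in 0.75% Methocel, 0.1% Tween 80; parent in PEG 300). Paw volume measured 3 times per week for rest of study; paw swelling inhibition reported.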

[9] = biological target: T1, Alkaline phosphatase, placental type; assay: Stability assessed as human placental ALP-mediated drug degradation by measuring compound remaining level in pH 7.5 tris buffer at 10 uM incubated for 0.5 hrs in presence of HALT phosphatase inhibitor cocktail by LC/MS/MS method; format: ADME; details: pH 7.5, with HALT phosphatase inhibitor cocktail, read-out: Stability; summary of the method: as §1
[10] = test system: Rattus norvegicus; assay: AUC in Sprague-Dawley rat assessed as plasma BMS-582949 level at 1 mg/kg, po dose equivalent to BMS-582949 after 24 hrs by LC/MS/MS method; format: ADME, organism-based; design: time < 24 hr, dose 1 mg/kg, route oral; details: in vivo
[11] = test system: Rattus norvegicus; assay: Cmax in Sprague-Dawley rat assessed as plasma BMS-582949 level at 100 mg/kg, po dose equivalent to BMS-582949 after 24 hrs by LC/MS/MS method; format: ADME, organism-based; design: dose 100 mg/kg, route oral; details: in vivo
[12] = test system: Cynomolgus monkey; assay: Bioavailability in cynomolgus monkey assessed as plasma BMS-582949 level at 30 mg/kg, po dose equivalent to BMS-582949 after 24 hrs by LC/MS/MS method; format: ADME, organism-based, Macaca fascicularis; details: in vivo; summary of the method: as §2
[13] = test system: Rattus norvegicus; assay: Inhibition of LPS-induced TNFalpha level in Lewis rat at 0.03 to 10 mg/kg, po dose equivalent to BMS-582949 dosed 1 hr before LPS challenge and measured 90 mins post LPS challenge by ELISA method; format: functional
Summary of the method: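 Male Lewis rats (200-250 g) dosed orally 1 h before IP injection of 10ug E. coli O111:B4 LPS in 1.0 mL sterile saline; prodrug as suspension in 0.75% Methocel, 0.1% Tween 80, parent in PEG 300, controls given vehicle. Blood taken 90 min after LPS; serum TNF measured by ELISA; ED50 expressed as parent equivalent.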

[14] = Solubility of the compound in pH 6.7 solution at room temperature; format: physicochemical
[15] = biological target: T2, Liver carboxylesterase; assay: Stability assessed as porcine liver esterase-mediated drug degradation by measuring compound remaining level in pH 7.4 potassium phosphate buffer at 10 uM incubated for 1 hr by LC/MS/MS; format: ADME, tissue-based; details: pig, read-out: Stability; summary of the method: as §3
[16] = biological target: T1, Alkaline phosphatase, placental type; assay: Stability assessed as human placental ALP-mediated drug degradation by measuring compound remaining level in pH 7.5 tris buffer at 10 uM incubated for 1 hr by LC/MS/MS method; format: ADME; details: read-out: Stability
Summary of the method: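 Human placental ALP at 1 unit/mL, test compound at 10 µM in 89 mM tris pH 7.5, 37 °C. Run in triplicate, started by adding compound. Aliquots taken at 0, 15, 30 and 60 min and quenched into 10 mM EDTA plus acetonitrile. After centrifugation at 4 °C, percent remaining measured by LC/MS/MS.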

[17] = test system: Rattus norvegicus; assay: Cmax in Sprague-Dawley rat assessed as plasma BMS-582949 level at 1 mg/kg, po dose equivalent to BMS-582949 after 24 hrs by LC/MS/MS method; format: ADME, organism-based; design: dose 1 mg/kg, route oral; details: in vivo
[18] = Stability in pH 1.1 solution assessed as half-life at 37 degC; format: physicochemical

T1 sequence (P05187 whole entry): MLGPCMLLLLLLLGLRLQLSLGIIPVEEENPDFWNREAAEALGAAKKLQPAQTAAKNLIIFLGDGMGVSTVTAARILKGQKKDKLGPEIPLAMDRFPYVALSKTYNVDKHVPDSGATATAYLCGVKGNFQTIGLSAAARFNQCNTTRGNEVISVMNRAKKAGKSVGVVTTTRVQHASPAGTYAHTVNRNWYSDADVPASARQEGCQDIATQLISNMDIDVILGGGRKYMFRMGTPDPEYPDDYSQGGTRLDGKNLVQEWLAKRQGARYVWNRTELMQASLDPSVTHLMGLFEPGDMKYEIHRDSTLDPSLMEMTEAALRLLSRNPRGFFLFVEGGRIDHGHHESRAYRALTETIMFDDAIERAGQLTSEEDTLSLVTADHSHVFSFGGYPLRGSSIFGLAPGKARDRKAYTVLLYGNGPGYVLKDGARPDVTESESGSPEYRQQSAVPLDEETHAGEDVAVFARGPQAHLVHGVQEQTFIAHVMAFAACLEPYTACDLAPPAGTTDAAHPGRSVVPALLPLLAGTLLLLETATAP

Q: Which results are given for `CCCN(C(=O)OCOC(=O)Cc1ccc(OP(=O)(O)O)cc1)C(=O)c1cn2ncnc(Nc3cc(C(=O)NC4CC4)ccc3C)c2c1C`?
A: remaining at 0.25 h, 10 µM [1]: 12.5%; Cmax [2]: 12 µM; remaining at 0.5 h, 10 µM [3]: 100%; solubility [4]: 100 µg/mL (≈ 144 µM); remaining at 0.25 h, 10 µM [5]: 100%; half-life [6]: 2220 min; F [7]: 41%; inhibition in vivo at 1 mg/kg [8]: 39%; remaining at 0.5 h, 10 µM [9]: 94%; AUC [10]: 3.1 µM·h; Cmax [11]: 122 µM; F [12]: 69%; ED50 [13]: 0.89 mg; inhibition [13]: Dose-dependent effect; solubility [14]: 3030 µg/mL (≈ 4360 µM); remaining at 1 h, 10 µM [15]: 100%; remaining at 1 h, 10 µM [16]: 10.9%; Cmax [17]: 400 nM; half-life [18]: 1260 min
